Measurements reported in ChEMBL document CHEMBL1134104, “Novel alkylpolyamine analogues that possess both antitrypanosomal and antimicrosporidial activity” (Bioorg Med Chem Lett, 2001).

Key:
[1] = test system: Encephalitozoon cuniculi; assay: In vitro growth inhibitory activity against Encephalitozoon cuniculi grown on RK-13 cells infected as a monolayer at concentration of 100 uM; assay type: functional
Outline: (§1)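 RK-13 monolayers were infected with E. cuniculi, with 50–80% of control cells infected. Compound was added to duplicate wells for 7 days, and drug-containing medium was replaced on days 3 and 6. On day 8, cells were fixed overnight, Giemsa-stained and counted by inverted microscope at 400× in five confluent fields (240 cells/field). Percentage of infected cells was compared with untreated controls. Values came from three to five growth curves.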

[2] = test system: Trypanosoma brucei; assay: In vitro growth inhibitory activity against Trypanosoma brucei strain LAB110; assay type: functional, organism-based
[3] = test system: Trypanosoma brucei; assay: In vitro growth inhibitory activity against Trypanosoma brucei strain K243; assay type: functional, organism-based
[4] = test system: Trypanosoma brucei; assay: In vitro growth inhibitory activity against Trypanosoma brucei strain K243 (As-10-3); assay type: functional, organism-based
[5] = test system: Trypanosoma brucei; assay: In vitro growth inhibitory activity against Trypanosoma brucei strain K269; assay type: functional, organism-based
[6] = test system: Encephalitozoon cuniculi; assay: In vitro growth inhibitory activity against Encephalitozoon cuniculi grown on RK-13 cells infected as a monolayer at concentration of 250 uM; assay type: functional; outline: as §1
[7] = test system: Encephalitozoon cuniculi; assay: In vitro growth inhibitory activity against Encephalitozoon cuniculi grown on RK-13 cells infected as a monolayer at concentration of 500 uM; assay type: functional; outline: as §1
[8] = test system: Encephalitozoon cuniculi; assay: In vitro growth inhibitory activity against Encephalitozoon cuniculi grown on RK-13 cells infected as a monolayer at concentration of 50 uM; assay type: functional; outline: as §1
[9] = test system: Encephalitozoon cuniculi; assay: In vitro growth inhibitory activity against Encephalitozoon cuniculi grown on RK-13 cells infected as a monolayer; assay type: functional, organism-based; outline: as §1

IC50 [2] [µM] | IC50 [3] [µM] | Compound | inhibition at 100 µM [1] [%] | IC50 [4] [µM] | IC50 [5] [µM] | inhibition at 250 µM [6] [%] | inhibition at 500 µM [7] [%] | inhibition at 50 µM [8] [%] | IC50 [9] [µM]
 |  | C(CNCC1CCC1)CNCC1CCCC(CNCCCNCC2CCC2)C1 (centres undefined) |  |  |  | 100 |  |  | 
 |  | N[C@@H]1C=C[C@@H](NCCCNCC2CCCC(CNCCCN[C@H]3C=C[C@H](N)C3)C2)C1 (some centres undefined) | 100 |  |  |  |  |  | 
 |  | CC[C@H](C)CNCCCNCCCCCCCNCCCN |  |  |  |  | 87 |  | 
0.031 | 0.04 | CCC(C)CNCCCNCCCCCCCNCCCNCC(C)CC (centres undefined) |  | 0.165 |  |  |  | 47 | 
> 100 | > 100 | N[C@H]1C=CC(NCCCNCC2CC2)C1 (some centres undefined) |  |  |  |  |  |  | 204
22 | 18.5 | COc1ccccc1CNCCCNCCCCCCCNCCCNCc1ccccc1OC |  | 5.5 | 16.5 |  |  | 100 | 
 |  | N[C@H]1C=CC(NCCCNCC2CCCCCC2)CCC1 (some centres undefined) | 76 |  |  |  |  |  | 
> 100 | > 100 | CCNCCCNC1C=CC(N)CCC1 (centres undefined) |  |  |  |  |  |  | 36
> 100 | > 100 | CCNCCCNCC1CCCC(N)CC1 (centres undefined) |  |  |  |  |  |  | 232
> 100 | > 100 | CCNCCCNCCCNCCCNCC [BIS(ETHYL)NORSPERMINE] |  | > 100 | > 100 |  |  |  | 
0.31 | 0.38 | CCNCCCNCCCCCCCNCCCNC[C@@H](C)CC |  | 0.79 |  |  |  |  | 

Compound | IC50 [2] [µM] | IC50 [3] [µM] | inhibition at 100 µM [1] [%] | IC50 [4] [µM] | IC50 [5] [µM] | inhibition at 250 µM [6] [%] | inhibition at 500 µM [7] [%] | inhibition at 50 µM [8] [%] | IC50 [9] [µM]
C(CNCC1CC1)CNCC1CCCC(CNCCCNCC2CC2)C1 (centres undefined) | 73 | 81.5 | 100 | > 100 | > 100 |  |  |  | 
c1ccc(CNCCCNCC2CCCC(CNCCCNCc3ccccc3)C2)cc1 (centres undefined) | 4.05 | 4.15 | 86 | 56 | 5.1 |  |  |  | 
c1ccc(-c2ccccc2CNCCCNCCCCCCCNCCCNCc2ccccc2-c2ccccc2)cc1 | 0.24 | 0.19 |  | 0.2 | 0.75 |  |  |  | 0.47
C1CCCC(CNCCCNCC2CCCC(CNCCCNCC3CCCCCC3)C2)CC1 (centres undefined) | 3.25 | 14 | 100 | 2.15 | 1.71 |  |  |  | 
